Compound activity deposited in PubChem BioAssay by The Scripps Research Institute Molecular Screening Center.
PAD4 inh: PAD4 (human) enzyme inhibition; Q9UM07; recombinant PAD4, RCA probe fluorescence polarization; inhibition, % at 6.36 µM; 330,000 compounds, 0.41% hits;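 active = percent inhibition above a cutoff equal to the mean of all tested compounds plus 3 SD, cut at about 15% in these data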;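 note: 0% = PAD4 with RCA probe and DMSO and 100% = probe without PAD4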
eLon inh: E. coli protease La inhibition; P0A9M0; purified E. coli Lon protease, fluorescence polarization; inhibition, % at 7.94 µM; 360,000 compounds, 0.42% hits; in the data active = inhibition above about 13%, passing the limit was not always enough;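 note: 0% = enzyme with probe and DMSO and 100% = no enzyme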
PRMT1 FP inh: inhibitors of human PRMT1. Q99873. recombinant PRMT1, activity-based probe fluorescence polarization. inhibition, % at 2.79 µM. 370,000 compounds, 1.3% hits;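 active = inhibition above about 21% made by adding two undisclosed values, limit read from the data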
Target sequence (Q99873 whole entry, looked up): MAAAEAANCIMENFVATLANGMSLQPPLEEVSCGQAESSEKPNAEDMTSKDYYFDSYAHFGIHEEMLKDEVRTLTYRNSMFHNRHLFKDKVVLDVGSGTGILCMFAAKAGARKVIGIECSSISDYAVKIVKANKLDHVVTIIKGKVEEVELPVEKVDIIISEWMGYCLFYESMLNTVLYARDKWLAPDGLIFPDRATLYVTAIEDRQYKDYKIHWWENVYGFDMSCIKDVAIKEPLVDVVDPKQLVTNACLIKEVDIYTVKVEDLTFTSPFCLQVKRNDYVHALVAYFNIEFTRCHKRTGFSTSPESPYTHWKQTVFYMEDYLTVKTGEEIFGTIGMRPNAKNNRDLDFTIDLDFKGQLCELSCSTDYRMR
GSTO1 counter: GSTO1 inhibition, counter-screen for RBBP9 inhibitors | P78417 | 300,000 compounds, 1.1% hits | inhibition, % at 5.96 µM | recombinant GSTO1, activity-based probe fluorescence polarization;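 active = inhibition above the campaign mean inhibition plus 3 SD, cut at about 35% in these data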;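 note: 0% = GSTO1-1 with DMSO and 100% = wells lacking GSTO1-1 enzyme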
TDP2 inh: blocks human TDP2 phosphodiesterase activity; recombinant TDP2, T5PNP hydrolysis, p-nitrophenol absorbance 415 nm; inhibition, % at 12.8 µM; 370,000 compounds, 0.34% hits;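 active = inhibition above the mean of all tested compounds plus 3 SD, set per campaign, cut at about 25% in these data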;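 note: 0% = DMSO with enzyme and 100% = buffer with substrate but no TDP2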
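Test system: human TDP2 enzyme; Input: 120 nM TDP2 per well; Buffer or medium: Mg2+-containing Tris-HCl buffer, pH 7.5; Reagent: 5 mM T5PNP; Dosing: 12.8 µM single point, 1% DMSO; Incubation: reaction 2 h, 37 °C; Detection: p-Nitrophenol epi absorbance; Read-out: % inhibition relative to enzyme-containing and enzyme-free wells; Replicates: single well per compound.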
GSTO1 inh conf: confirmation of human GSTO1 inhibitors | recombinant GSTO1, probe fluorescence polarization | 2,400 compounds, 54% hits | AID 2176 | shares compounds with GSTO1 counter | inhibition, % at 5.96 µM;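 active = inhibition above the primary screen's cutoff, its mean inhibition plus 3 SD, cut at about 35% in these data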;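 note: loss of polarization as inhibitors block binding of rhodamine sulfonate ester activity probe; 0% = GSTO1 with DMSO and 100% = wells lacking GSTO1 enzyme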
GSTO1 ABPP inh: GSTO1 (human) inhibition by gel ABPP. inhibition, % at 1 µM. shares compounds with GSTO1 counter. 130 compounds, 30% hits. recombinant GSTO1, gel ABPP SE-Rh probe fluorescence;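 active = inhibition of the enzyme GSTO1 above about 75%, limit read from the data; inactive = inhibition below that limit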
The depositor's hits bear a star; nt = no result shown. Sampled rows, rich in hits. Any-hit rate of the full collection: about 2.5%.

SMILES	PAD4 inh	eLon inh	PRMT1 FP inh	GSTO1 counter	TDP2 inh	GSTO1 inh conf	others
NC1=C(Br)C(=O)c2ccccc2C1=O	4	-1	3	66*	15	28
O=C(O)c1ccc(/C=N\Nc2ccc(S(=O)(=O)N3CCOCC3)cc2[N+](=O)[O-])cc1	3	-12	5	6	-17	nt
O=C(OCC(=O)N1CCC(c2ccccc2)=N1)c1ccc([N+](=O)[O-])s1	-3	2	-2	58*	11	29
CN(CC(=O)Nc1ccccc1Cl)C(=O)CSc1nc2ccccc2s1	-5	-1	-2	2	-9	nt
COC(=O)C12C=C3CC(C)=C3C(=O)N1Cc1[nH]c3ccccc3c1C2 (stereo unspecified)	nt	nt	20	nt	-8	nt
COc1ccc(C(CC(=O)c2ccc(O)cc2)S(=O)(=O)c2ccc(C)cc2)cc1 (stereo unspecified)	-1	0	2	40*	-8	-5
CCN(CC)C(=O)Cn1cc(C(=O)C(=O)N(C)C2CCN(C)CC2)c2ccccc21	4	11	-1	1	-5	nt
COc1ccc2nc3cccc(OC)c3nc2c1	-1	7	8	57*	2	87*
COc1ccc(C(=O)C2(C(=O)NCCO)CC(c3ccccn3)=NO2)cc1 (stereo unspecified)	nt	nt	-3	nt	-6	nt
O=C(CCN1C(=O)/C(=C\c2ccccc2F)SC1=S)N1CCCCC1	-5	1	1	47*	-7	11
COC(=O)[C@@]1(Sc2ccc(C)cc2)CC(=O)N[C@@H]1c1ccc(Br)cc1	nt	-12	-8	nt	8	nt
O=C1CN(C(=O)COC(=O)CNC(=O)c2ccccc2)c2ccccc2N1	-3	-8	-3	89*	7	3
CC(C)c1ccc(N2C(=NC(=O)C3CCCO3)SC3CS(=O)(=O)CC32)cc1 (stereo unspecified)	1	-1	4	10	-10	nt
CC(C)=CCC[C@@]1(C(=O)O)[C@@H]2C/C=C(\C)CC/C=C(\C)CC[C@H]1[C@]1(CC2)CO1	nt	nt	5	nt	6	nt
O=C(CCl)N(c1ccccc1)c1c[nH]c2ccccc12	3	-1	-1	70*	7	78*	GSTO1 ABPP inh=34
COC(=O)[C@]12C[C@H](CC(=O)N3CCCC3)C(=O)N(Cc3ccc4c(c3)OCO4)C1=C[C@H](C(C)C)O[C@@H]2C1CC1	nt	nt	-5	nt	-1	nt
CN(C)c1nc(Cl)nc(N(C#N)CCOc2ccccc2)n1	-1	2	0	44*	-5	69*
O=C(O)CN1C(=O)/C(=C\c2ccccc2OCc2ccccc2)SC1=S	nt	-19	11	nt	2	nt
COC1=CC(=O)CC(C)C12Oc1cc(OC)cc(OC)c1C2=O (stereo unspecified)	2	1	2	47*	10	33
Nc1cc(N)c(OCC(F)(F)F)cc1OCC(F)(F)F	55*	10	nt	80*	nt	64*
C[C@H](CCC(=O)N(c1ccccc1)c1ccccc1)CC1CCCCC1	nt	nt	-1	nt	-1	nt
COc1ccc(C(c2c(C)n(C)n(-c3ccccc3)c2=O)c2c(C)n(C)n(-c3ccccc3)c2=O)cc1OC	-5	-15	0	-7	-16	nt
O=c1cc(CCl)nc2sc3ccccc3n12	2	-2	7	89*	-2	100*	GSTO1 ABPP inh=87*
Cn1c(NC(=O)c2ccc(Cl)cc2)c(-c2ccccn2)c(=O)c2ccccc21	5	0	-1	44*	7	5
CCCOP(=O)(c1ccc(N(C)C)cc1)C(O)c1ccc(N(C)C)cc1 (stereo unspecified)	-6	0	11	-1	-18	nt
SMILES	PAD4 inh	eLon inh	PRMT1 FP inh	GSTO1 counter	TDP2 inh	GSTO1 inh conf	others
O=C(NCc1ccccc1)c1ccc2nc(-c3ccco3)c(-c3ccco3)nc2c1	-13	5	44*	67*	19	24
Oc1ccc2ccccc2c1C1Nc2cccc3cccc(c23)N1	-4	-8	nt	42*	nt	24
COc1ccc(C(=O)/C=C2\Sc3ccccc3N2C)cc1	1	6	21	12	-8	nt
Cn1ccnc1SCC(=O)c1ccc2ccccc2c1	-12	-9	3	-9	-6	nt
CCC(=O)N(C1=C(NC)C(=O)c2ccccc2C1=O)C(C)C	-5	0	-2	50*	6	13
CC(=O)C1CCC2C3CCC4=CC(=O)C=CC4(C)C3C(=O)CC12C (stereo unspecified)	nt	2	8	nt	-1	nt
